High-throughput results deposited in PubChem BioAssay by Broad Institute.
A selection: hits, their analogues and other compounds. The true share with any hit is near 1.5%.
GSIS activator: GLuc luminescence reporter in INS-1E cells, primary screen for activators of glucose-dependent secretion of insulin; INS-1E GLuc reporter insulin secretion, 2-3 h; activation, % at 16.6 µM; hit rate 0.61% among 370,000; AID 743287;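 active = lowest replicate activation of at least 40%, so every replicate reaches that level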;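 also: 0% = median of neutral control wells and 100% = median of IBMX positive control wells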
ERp5 block: ERp5 (human) disulfide isomerase inhibition | ERp5 insulin aggregation, absorbance 650 nm, 90 min | Q15084 | hit rate 0.05% among 350,000 | inhibition, % at 9.99 µM;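 active = mean replicate inhibition above about 25%, with every replicate also reaching it, limit read from the data, passing the limit was not always enough; inconclusive = only one of those two criteria met; inactive = neither criterion met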
Target sequence (Q15084 whole entry, looked up): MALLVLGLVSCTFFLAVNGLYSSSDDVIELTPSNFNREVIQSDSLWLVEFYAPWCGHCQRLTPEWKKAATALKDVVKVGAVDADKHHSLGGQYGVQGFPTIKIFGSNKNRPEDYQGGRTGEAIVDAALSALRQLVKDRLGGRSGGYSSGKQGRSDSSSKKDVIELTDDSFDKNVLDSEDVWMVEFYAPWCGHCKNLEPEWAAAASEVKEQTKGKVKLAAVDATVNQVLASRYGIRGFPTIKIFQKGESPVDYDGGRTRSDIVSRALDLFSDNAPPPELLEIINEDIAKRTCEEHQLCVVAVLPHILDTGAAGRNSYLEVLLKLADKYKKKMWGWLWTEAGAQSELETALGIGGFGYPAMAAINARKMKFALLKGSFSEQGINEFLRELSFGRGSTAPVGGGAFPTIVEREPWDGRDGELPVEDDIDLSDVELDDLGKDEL
PDI turbidity: blocks human protein disulfide isomerase activity. hit rate 0.052% among 350,000. inhibition, % at 10 µM. P07237. AID 588391. PDI insulin aggregation turbidity, A650, 90 min;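 active = mean inhibition across replicates of 30% or more, whatever share of single replicates reach that level; inconclusive = mean inhibition below 30% while every single replicate reaches 30%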
SIRT5 inh: sirtuin-5 (human) deacylase inhibition. Q9NXA8. inhibition, % at 15 µM. Purified SirT5, succinyl-peptide AMC, trypsin-coupled fluorescence. AID 652115. hit rate 1.1% among 330,000; in the data active = inhibition above about 15%; inconclusive = no clear call, values can overlap the other calls
S100A4 inh HTS: blocks human S100A4 binding to myosin IIA peptide. P26447. S100A4/TAMRA-MyoIIA peptide fluorescence polarization. inhibition, % at 10.7 µM. hit rate 0.14% among 360,000. AID 652163;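 active = mean inhibition of at least 70% across replicates, with every replicate also reaching that level; inconclusive = mean inhibition reaches 70% but some replicates fall short; inactive = mean inhibition below 70%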
Target sequence (P26447 whole entry, looked up): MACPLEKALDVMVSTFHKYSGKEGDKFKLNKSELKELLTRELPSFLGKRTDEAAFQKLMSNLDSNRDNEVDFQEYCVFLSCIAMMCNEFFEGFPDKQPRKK
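Material: S100A4 monomer (human). Medium: Calcium-containing HEPES buffer, pH 7.2. Probe or stimulus: labelled myosin peptide probe, 5 nM. Compound dosing: one concentration per compound. Timing: polarization read 5 min after assay mix addition, stable 5–60 min. Benchmarks: DMSO as neutral control, TFP as positive control.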
Starred values were filed as active, the others as inactive; ? = inconclusive; . = no result shown; ! = not active in a repeat.

SMILES | GSIS activator | ERp5 block | PDI turbidity | SIRT5 inh | S100A4 inh HTS
Cc1nn(C)cc1NC(=O)C[C@@H]1CC[C@@H]2[C@@H](COc3ccc(NC(=O)Nc4cccc(Cl)c4)cc3C(=O)N2C)O1 | -7 | 3 | . | 2 | -8
O=C(Nc1nccs1)[C@@H]1[C@@H](CO)[C@@H]2Cn3c(cccc3=O)[C@@H]2N1C(=O)C1CC1 | -4 | 1 | . | -2 | -38
Cc1cc(C(=O)Nc2cccc3c2O[C@@H](CN(C)CC2CC2)[C@@H](C)CN([C@@H](C)CO)C3=O)n(C)n1 | 11 | 1 | . | 1 | 59
C[C@H](CO)N1C[C@H](C)[C@H](CN(C)Cc2ccc(Oc3ccccc3)cc2)Oc2ccc(NC(=O)CCC(F)(F)F)cc2C1=O | -7 | 11 | . | 15* | -7
C[C@H](CO)N1C[C@H](C)[C@@H](CN(C)C(=O)NC2CCCCC2)Oc2cc(/C=C/c3ccccc3)ccc2S1(=O)=O | -42 | -4 | . | -7 | 10
COc1ccc(CCN(C)C(=O)COc2cccc(-n3cnnn3)c2)cc1OC | 83* | -2 | 8 | 0 | 6
C[C@H](CO)N1C[C@H](C)[C@@H](CN(C)Cc2cccc(F)c2)Oc2ncc(C#CC(C)(C)O)cc2C1=O | 13 | . | . | . | .
CCCNc1c(NS(=O)(=O)c2ccc(C(C)(C)C)cc2)c(=O)oc2ccccc12 | -3 | 9 | -1 | -3 | 7
NC(=S)NN=Cc1ccc(-c2ccc(S(=O)(=O)Nc3ncccn3)cc2)o1 | 8 | 4 | 7 | 46* | -4
CN1CCN(S(=O)(=O)c2ccc(Cl)c(C(F)(F)F)c2)CC1 | -12 | -1 | 8 | 1 | -3
COc1ccc(S(=O)(=O)Nc2ccc3c(c2)CC(=O)N([C@@H](C)CO)C[C@@H](C)[C@H](CN(C)CC2CCCCC2)O3)cc1 | -3 | -3 | . | 24* | 2
CCN1[C@H](C(=O)NCc2ccccc2)[C@@H](CO)[C@@H]2Cn3c(ccc(-c4ccncc4)c3=O)[C@@H]21 | -2 | 7 | . | 19* | -3
C[C@@H]1CCCCO[C@H](CN(C)S(=O)(=O)c2cccs2)[C@H](C)CN([C@@H](C)CO)C(=O)c2cc(NC(=O)CCCN(C)C)ccc2O1 | 2 | 1 | . | -4 | 7
Cc1cccc(C)c1-n1nnnc1C1(C)CCC(=O)N1Cc1ccco1 (stereo not drawn) | 6 | -8 | . | -3 | -2
CSc1nc(SCC(=O)O)c2sc3nc(-c4ccccc4)c4c(c3c2n1)CCC4 | -20 | 3 | 53* | 19* | 2
COc1ccc(C)cc1NC(=O)CCNC(=O)Cn1cnc2ccccc2c1=O | -2 | -1 | -3 | 18* | -22
COc1ccc(CCNS(=O)(=O)c2c(C)nc3scc(C)n3c2=O)cc1OC | 26 | 4 | -6 | -1 | 0
Cc1ccc(-c2ccc3c(c2)O[C@@H](CN(C)Cc2ccccc2)[C@@H](C)CN([C@@H](C)CO)S3(=O)=O)cc1 | -11 | 1 | . | 32* | -2
CO[C@@H]1CC[C@@H]2CCOc3c(C#N)cccc3C(=O)N(C)C[C@@H](OC)[C@@H](C)C(=O)N(C)C[C@@H]1O2 | 6 | 12 | . | 35* | 10
C[C@H]1CN([C@@H](C)CO)C(=O)c2cc(-c3ccc(C#N)cc3)cnc2O[C@H]1CN(C)CC1CCOCC1 | 13 | 4 | . | -9 | -4
CCOC(=O)N1CCN(C(=O)C2CCN(C(=O)c3ccccc3C)CC2)CC1 | 106* | 15 | -14 | -2 | 8
OC[C@H]1CC[C@@H]2O[C@H](CCc3ccc(C#Cc4ccccc4)cc3)[C@@H](n3cc(-c4ccccc4)nn3)C[C@@H]2O1 | . | 2 | . | -2 | -5
CCCN1C[C@@H](C)[C@H](OC)CN(C)C(=O)c2cc(NC(=O)C3CCC3)ccc2OC[C@@H]1C | -1 | . | . | . | .
COc1ccc(CN(C)C[C@H]2OCCCC[C@H](C)Oc3ccc(N(C)C)cc3C(=O)N([C@H](C)CO)C[C@H]2C)cc1 | -1 | -4 | . | 22* | -21
CC(C)NC(=O)Nc1ccc2c(c1)C(=O)N([C@H](C)CO)C[C@H](C)[C@@H](CN(C)Cc1ccc(Cl)c(Cl)c1)O2 | 6 | 3 | . | 24* | -18
SMILES | GSIS activator | ERp5 block | PDI turbidity | SIRT5 inh | S100A4 inh HTS
O=C(C[C@@H]1C[C@H]2c3cc(NC(=O)NC4CCCC4)ccc3O[C@H]2[C@@H](CO)O1)NC1CCCC1 | -6 | -1 | . | -2 | 10
COc1ccc(NC(=O)N(C)C[C@H]2Oc3ccc(NC(=O)CCC(F)(F)F)cc3C(=O)N([C@@H](C)CO)C[C@@H]2C)cc1 | 15 | -6 | . | . | -16
Cc1ccc(S(=O)(=O)Nc2ccc3c(c2)C(=O)N([C@@H](C)CO)C[C@H](C)[C@H](CN(C)S(=O)(=O)c2ccccc2)OCCCC[C@@H](C)O3)cc1 | 6 | -1 | . | 24* | -17
COc1ccc2[nH]c(=O)c(CN(CCc3ccccc3)C(C)=O)cc2c1 | -22 | . | 3 | . | .
C[C@H]1CN([C@@H](C)CO)C(=O)c2cc(NC(=O)CCCCCC(=O)Nc3ccccc3N)ccc2O[C@H]1CN(C)Cc1ccc(Cl)c(Cl)c1 | -25 | 2 | . | 21* | 17
COc1ccc(C2=Nn3c(nnc3-c3ccncc3)SC2)cc1OC | 85* | . | -2 | . | .
O=C1/C(=C/C=C/c2ccco2)SC(=S)N1c1ccc(O)cc1 | -9 | -5 | 5 | 14 | -8
COc1ccc(CCNC(=O)CSc2n[nH]c(C)c2[N+](=O)[O-])cc1OC | 52* | -5 | 3 | -5 | 1
CN(C)CC(=O)N[C@H]1C=C[C@@H](CC(=O)NCc2ccccc2F)O[C@@H]1CO | 5 | 1 | . | -3 | -16
O=C(Nc1ccc(F)cc1)N1CCCCN2[C@@H](CO)[C@H](c3ccc(-c4ccccc4F)cc3)[C@@H]2C1 | . | -6 | . | 2 | 10
CO[C@@H]1CN(C)C(=O)c2cc(NS(=O)(=O)c3ccc(Cl)cc3)ccc2OC[C@H](C)N(C(=O)NC(C)C)C[C@H]1C | -10 | . | . | . | .
C=CCOC(=O)C1=C[C@@H](c2ccc(Br)cc2)C[C@@H](OCc2ccc(CO)cc2)O1 | -19 | -1 | -2 | 26*! | -3
N#Cc1ccccc1/C=N/Nc1nc(-c2ccccc2)c2cc(Br)ccc2n1 | . | . | 4 | . | .
Nc1ccc(Nc2ccccc2)c(S(=O)(=O)O)c1 | -1 | 0 | 7 | 55* | -12
O=C(Nc1ccc(F)cc1)N1C[C@@H]2[C@H](c3ccccc31)[C@H](CO)N2C(=O)c1ccccc1F | -6 | 0 | . | 2 | -1
COc1ccc(CN(C)C(=O)COC(=O)c2ccc3c(c2)OCO3)cc1OC | 64* | . | 3 | . | .
Cc1ccc(CC2S/C(=N/c3ccccn3)NC2=O)cc1 (stereo not drawn) | 58* | . | -11 | . | .
CCCc1cn(CC[C@@H]2CC[C@H](NS(=O)(=O)c3ccc(-c4ccccc4)cc3)[C@H](CO)O2)nn1 | -6 | -1 | . | 6 | -5
O=[N+]([O-])c1ccc2nc(SCc3cn4ccccc4n3)[nH]c2c1 | 3 | 4 | -5 | -9 | -16
